ChEMBL document CHEMBL1156179 (J Med Chem, 2010)

Assays:
Homo sapiens = species on record: Homo sapiens; experiment: Selectivity ratio of Ki for human adenosine A2A receptor to Ki for human adenosine A3
[1] = target: Adenosine receptors; A1 & A3 (Homo sapiens) (UniProt P30542+P0DMS8); experiment: Selectivity ratio of Ki for human adenosine A1 receptor to Ki for human adenosine A3
Adenosine receptor A1 = target: T1, Adenosine receptor A1 (Homo sapiens, UniProt P30542); experiment: Displacement of [3H]CCPA from human cloned adenosine A1 receptor expressed in CHO cells; type: cell-based
T1 sequence (P30542 whole entry): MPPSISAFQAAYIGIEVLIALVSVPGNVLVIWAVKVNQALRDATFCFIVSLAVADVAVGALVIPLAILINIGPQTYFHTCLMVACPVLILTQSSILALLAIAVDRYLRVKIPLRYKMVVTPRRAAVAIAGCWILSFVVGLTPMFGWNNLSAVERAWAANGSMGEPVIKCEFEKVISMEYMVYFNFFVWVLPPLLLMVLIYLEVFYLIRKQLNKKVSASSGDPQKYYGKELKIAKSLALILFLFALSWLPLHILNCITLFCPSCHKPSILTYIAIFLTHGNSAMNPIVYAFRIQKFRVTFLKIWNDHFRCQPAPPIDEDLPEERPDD
How it was run: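 CHO membranes with hA1 receptor, from 1000g 4 min spin then 100000g 30 min. Incubated 3 h at 25 °C with 1 nM [3H]CCPA, 0.2 U/mL adenosine deaminase, 20 μg protein in 50 mM Tris/HCl pH 7.4 and graded compound. Nonspecific binding with 1 mM theophylline.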

Adenosine receptor A2b = target: T2, Adenosine receptor A2b (Homo sapiens, UniProt P29275); experiment: Antagonist activity at human cloned adenosine A2b receptor expressed in CHO cells assessed as inhibition of NECA-stimulated cAMP accumulation; type: functional, cell-based
T2 sequence (P29275 whole entry): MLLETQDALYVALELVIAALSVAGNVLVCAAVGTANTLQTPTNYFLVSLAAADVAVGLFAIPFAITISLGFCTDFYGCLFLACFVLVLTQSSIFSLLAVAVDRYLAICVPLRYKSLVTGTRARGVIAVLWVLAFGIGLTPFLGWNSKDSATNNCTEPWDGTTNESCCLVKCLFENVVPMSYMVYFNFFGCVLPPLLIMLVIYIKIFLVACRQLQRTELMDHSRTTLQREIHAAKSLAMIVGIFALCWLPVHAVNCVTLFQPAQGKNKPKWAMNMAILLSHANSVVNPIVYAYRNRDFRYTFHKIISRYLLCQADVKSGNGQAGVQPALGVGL
How it was run: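 Membranes from CHO cells with hA2B receptor, prepared by a single 30 min spin at 54000g and resuspended in 50 mM Tris/HCl pH 7.4, used fresh. Antagonist inhibition of NECA-stimulated adenylyl cyclase gave IC50 by Hill fit; Ki from Cheng–Prusoff.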

Adenosine receptor A2a = Adenosine receptor A2a (Homo sapiens, UniProt P29274); experiment: Displacement of [3H]NECA from human cloned adenosine A2a receptor expressed in CHO cells; type: cell-based
How it was run: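 hA2A-CHO membranes, prepared by two-step centrifugation, were incubated with 30 nM [3H]NECA, 50 μg protein and graded compound under the A1 binding conditions. Nonspecific binding with 100 μM R-PIA.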

Adenosine receptor A3 = target: T3, Adenosine receptor A3 (Homo sapiens, UniProt P0DMS8); experiment: Displacement of [3H]NECA from human cloned adenosine A3 receptor expressed in CHO cells; type: cell-based
T3 sequence (P0DMS8 whole entry): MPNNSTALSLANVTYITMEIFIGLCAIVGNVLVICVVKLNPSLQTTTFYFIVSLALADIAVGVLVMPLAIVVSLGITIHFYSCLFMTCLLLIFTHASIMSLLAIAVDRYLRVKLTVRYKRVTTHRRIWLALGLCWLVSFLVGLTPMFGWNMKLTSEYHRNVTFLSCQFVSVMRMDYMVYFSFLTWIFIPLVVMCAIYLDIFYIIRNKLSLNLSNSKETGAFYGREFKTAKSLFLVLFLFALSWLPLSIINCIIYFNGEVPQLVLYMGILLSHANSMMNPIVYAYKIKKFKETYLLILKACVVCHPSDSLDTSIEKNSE

Chain of Adenosine receptor A2a (P29274 whole entry): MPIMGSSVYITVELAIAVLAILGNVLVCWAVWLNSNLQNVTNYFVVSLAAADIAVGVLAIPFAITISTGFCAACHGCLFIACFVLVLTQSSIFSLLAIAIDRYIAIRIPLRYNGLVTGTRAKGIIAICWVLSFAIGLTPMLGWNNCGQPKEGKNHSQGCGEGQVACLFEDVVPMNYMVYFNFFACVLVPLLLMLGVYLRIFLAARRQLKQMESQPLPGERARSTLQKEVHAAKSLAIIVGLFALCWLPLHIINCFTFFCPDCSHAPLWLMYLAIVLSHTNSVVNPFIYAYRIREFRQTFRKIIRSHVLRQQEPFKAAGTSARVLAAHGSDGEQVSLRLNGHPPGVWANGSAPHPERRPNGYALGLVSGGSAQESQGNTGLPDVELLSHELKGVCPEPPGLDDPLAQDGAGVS

Row | Structure (SMILES) | Ratio Ki (Homo sapiens) | Ratio Ki [1] | Ki (Adenosine receptor A1) | Ki (Adenosine receptor A2b) | Ki (Adenosine receptor A2a) | Ki (Adenosine receptor A3)
1 | Cn1cc2c(nc(N)n3nc(-c4ccco4)nc23)n1 | 0.009 | 0.33 |  |  |  | 
2 | Cn1cc2c(nc(N)n3nc(-c4ccccc4)nc23)n1 | 1.61 | 4.52 | 339 nM | > 10000 nM | 121 nM | 75 nM
3 | Cn1cc2c(nc(NC(=O)Cc3ccccc3)n3nc(-c4ccc(F)cc4)nc23)n1 | 12600 | 11400 | 2290 nM | > 10000 nM | 2540 nM | 0.201 nM
4 | Nc1nc2nn(CCc3ccccc3)cc2c2nc(-c3ccc(Br)cc3)nn12 | > 136 | 2.25 | 498 nM | > 10000 nM | > 30000 nM | 221 nM
5 | O=C(Nc1nc2nn(CCc3ccccc3)cc2c2nc(-c3ccc(Br)cc3)nn12)c1ccccc1 | > 654 | 1.76 | 270 nM | > 10000 nM | > 100000 nM | 153 nM
6 | Cn1cc2c(nc(NC(=O)c3ccccc3)n3nc(-c4ccc([N+](=O)[O-])cc4)nc23)n1 | > 1770 | > 532 | > 30000 nM | > 10000 nM | > 100000 nM | 56.4 nM
7 | Cn1cc2c(nc(NC(=O)Cc3ccccc3)n3nc(-c4ccccc4)nc23)n1 | 7200 | 5200 | 562 nM | > 10000 nM | 778 nM | 0.108 nM
8 | COc1ccc(-c2nc3c4cn(C)nc4nc(N(C(=O)c4ccccc4)C(=O)c4ccccc4)n3n2)cc1 | > 1450 | > 1450 | > 10000 nM | > 10000 nM | > 10000 nM | 6.88 nM
9 | Cn1cc2c(nc(N)n3nc(-c4ccc([N+](=O)[O-])cc4)nc23)n1 | > 15.3 | > 458 | > 300000 nM | > 10000 nM | > 10000 nM | 655 nM
10 | CCn1ncc2c1nc(N)n1nc(-c3ccc(Cl)cc3)nc21 | 0.15 | 0.21 | 121 nM | > 10000 nM | 83.8 nM | 565 nM
11 | Nc1nc2nn(CCc3ccccc3)cc2c2nc(-c3ccc(F)cc3)nn12 | 2.51 | 0.773 | 39.1 nM | > 10000 nM | 127 nM | 50.6 nM
12 | COc1ccc(-c2nc3c4cn(C)nc4nc(NC(=O)Cc4ccccc4)n3n2)cc1 | > 415000 | > 124000 | > 30000 nM | > 10000 nM | > 100000 nM | 0.241 nM
13 | Cn1cc2c(nc(NC(=O)c3ccccc3)n3nc(-c4ccc(F)cc4)nc23)n1 | > 29200 | 738 | 2530 nM | > 10000 nM | > 100000 nM | 3.43 nM
14 | Cn1cc2c(nc(NC(=O)Cc3ccccc3)n3nc(-c4ccc(Cl)cc4)nc23)n1 | 33500 | 19600 | 4850 nM | > 10000 nM | 8320 nM | 0.248 nM
15 | Cn1cc2c(nc(NC(=O)Cc3ccccc3)n3nc(-c4ccco4)nc23)n1 | 522 | 867 |  |  |  | 
16 | Nc1nc2nn(CCc3ccccc3)cc2c2nc(-c3ccc(Cl)cc3)nn12 | 27.4 | 2.56 | 204 nM | > 10000 nM | 2180 nM | 79.7 nM

Row | Structure (SMILES) | Ratio Ki (Homo sapiens) | Ratio Ki [1] | Ki (Adenosine receptor A1) | Ki (Adenosine receptor A2b) | Ki (Adenosine receptor A2a) | Ki (Adenosine receptor A3)
17 | Cn1cc2c(nc(NC(=O)Cc3ccccc3)n3nc(-c4ccc(Br)cc4)nc23)n1 | > 290000 | 70700 | 24400 nM | > 10000 nM | > 100000 nM | 0.345 nM
18 | Nc1nc2nn(CCc3ccccc3)cc2c2nc(-c3ccccc3)nn12 | 2.56 | 0.975 | 74.8 nM | > 10000 nM | 196 nM | 76.7 nM
19 | COc1ccc(-c2nc3c4cn(C)nc4nc(N)n3n2)cc1 | 71.3 | 583 | 9730 nM | > 10000 nM | 1190 nM | 16.7 nM
20 | Cn1cc2c(nc(N)n3nc(-c4ccc(Cl)cc4)nc23)n1 | 27.9 | 67.1 | 4860 nM | > 10000 nM | 2020 nM | 72.4 nM
21 | Cn1cc2c(nc(NC(=O)c3ccccc3)n3nc(-c4ccc(Cl)cc4)nc23)n1 | > 35500 | > 10600 | > 30000 nM | > 10000 nM | > 100000 nM | 2.82 nM
22 | COc1ccc(-c2nc3c4cn(CCc5ccccc5)nc4nc(N)n3n2)cc1 | 56 | 11.6 | 289 nM | > 10000 nM | 1400 nM | 25 nM
23 | CCn1cc2c(nc(N)n3nc(-c4ccc(Cl)cc4)nc23)n1 | 12.3 | 22.9 | 1570 nM | > 10000 nM | 843 nM | 68.7 nM
24 | Cn1cc2c(nc(NC(=O)Cc3ccccc3)n3nc(-c4ccc([N+](=O)[O-])cc4)nc23)n1 | 38300 | 37200 | 23200 nM | > 10000 nM | 23900 nM | 0.624 nM
25 | Cn1cc2c(nc(N)n3nc(-c4ccc(Br)cc4)nc23)n1 | 38.9 | 74.9 | 2890 nM | > 10000 nM | 1500 nM | 38.6 nM
26 | Cn1cc2c(nc(N)n3nc(-c4ccc(F)cc4)nc23)n1 | 11.3 | 32.2 | 1010 nM | > 10000 nM | 355 nM | 31.4 nM
27 | Cn1cc2c(nc(NC(=O)c3ccccc3)n3nc(-c4ccccc4)nc23)n1 | 64.8 | 124 | 622 nM | > 10000 nM | 324 nM | 5 nM
28 | COc1ccc(-c2nc3c4cn(C)nc4nc(NC(=O)c4ccccc4)n3n2)cc1 | > 47600 | > 14300 | > 30000 nM | > 10000 nM | > 100000 nM | 2.1 nM
29 | Cn1cc2c(nc(N(C(=O)c3ccccc3)C(=O)c3ccccc3)n3nc(-c4ccc(Cl)cc4)nc23)n1 | > 1440 | > 1440 | > 10000 nM | > 10000 nM | > 10000 nM | 6.94 nM
30 | O=C(Nc1nc2nn(CCc3ccccc3)cc2c2nc(-c3ccccc3)nn12)c1ccccc1 | 40.3 | 13.1 | 313 nM | > 10000 nM | 963 nM | 23.9 nM
31 | Cn1cc2c(nc(NC(=O)c3ccccc3)n3nc(-c4ccc(Br)cc4)nc23)n1 | > 19100 | > 5730 | > 30000 nM | > 10000 nM | > 100000 nM | 5.24 nM
